Results from the RNAGym collection of RNA variant scans (doi:10.1126/science.aae0568).
This sample holds only a part of the variants without activity.

B1: tRNA (parent)
chain: GUUCCGUUGGCGUAAUGGUAACGCGUCUCCCUCCUAAGGAGAAGACUGCGGGUUCGAGUCCCGUACGGAACG

Variants of: B1
Assay: yeast fitness relative to wild type (ratio to wild type); higher = fitter; tRNA-Arg(CCU), competitive growth, 37 C, YPD
In short: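 Changes in genotype frequencies gave Darwinian fitness relative to wild type. Frequencies were read by 100-nucleotide paired-end sequencing of gene amplicons before and after pooled Saccharomyces cerevisiae strains, carrying tRNA-Arg(CCU) gene variants at the native locus, were competed in YPD at 37°C for 24 hours in six replicates. A genotype was kept only with ≥ 100 starting reads, and estimates < 0.5 were set to 0.5.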

Row | Variant | yeast fitness
1 | G44A U64G | 0.694
2 | G9A U16C A20C A40G C55U | ≤ 0.5
3 | U19G U35C A43C G52C U54A | ≤ 0.5
4 | C27U G56C | 0.595
5 | C11G U35A C66G | ≤ 0.5
6 | G6A G48C C49U | 0.652
7 | U2G C11U A45C U53G | 0.583
8 | A43G U47A U53A | ≤ 0.5
9 | A45C G48C A69U | 0.675
10 | A42U C49U G51A | 0.665
11 | U3A U19A A42U G44C U54A | ≤ 0.5
12 | C24U C27G C61G | ≤ 0.5
13 | A40U A43U C60U C62U C66U | ≤ 0.5
14 | A14C A43C A57G C66U | ≤ 0.5
15 | C22G A37G | 0.697
16 | C11G A21G C31G A65U | 0.561
17 | C27A C62U | 0.815
18 | C4A A21G C49G G63C | 0.538
19 | G6A C11A U16C U32G C49G C55A | ≤ 0.5
20 | C22G C24G C29U C33U A37C G52A C66U | 0.548
21 | U8A A65C A70U | 0.525

Row | Variant | yeast fitness
22 | U8G U47G C49A A69U | ≤ 0.5
23 | C31G C55A A57U U59C C60U | ≤ 0.5
24 | C5G A20G A36C A42G | ≤ 0.5
25 | C11U A15G C27G A45U | ≤ 0.5
26 | U3A A15G C24A | ≤ 0.5
27 | G9A G38A A69C | 0.724
28 | U3A G9A | 0.977
29 | U13G U35G A40G | 0.676
30 | C5A C29A A70U | ≤ 0.5
31 | G18C G23A G25A C49U C60G | ≤ 0.5
32 | C5A U26A A43U A65U | ≤ 0.5
33 | U13G U26G G52A | ≤ 0.5
34 | A20C C27U C55U | 0.76
35 | C11G G41A A69U | ≤ 0.5
36 | A43U G67A | 0.79
37 | G25A A57C | 0.697
38 | G18A G25A C31U | 0.63
39 | G18A G25C C30G G41U A57U | ≤ 0.5
40 | G10C U26A C27U C34U C49U | 0.602
41 | C29A U35C A45C C49U | ≤ 0.5
42 | U7A C46G A70U | 0.642

Row | Variant | yeast fitness
43 | G17C A40G G41A G56C | ≤ 0.5
44 | C4A A57C C62U | ≤ 0.5
45 | G10C G12C G39A | ≤ 0.5
46 | U7A C34U C49A | ≤ 0.5
47 | A15G U47C | 0.896
48 | A37C C62A | 0.874
49 | U3A C24G C31U G52C | ≤ 0.5
50 | C30U G63C A69U | 0.527
51 | C11G G50A | 0.716
52 | A15G C34U A36G | 0.563
53 | U13C G18C G50C A57U C62U | 0.578
54 | U3G A20G C49U | ≤ 0.5
55 | U8A C46U A57C | 0.635
56 | C5G C31A A37C G48A G58C G68C | ≤ 0.5
57 | U8G A43C G51A | ≤ 0.5
58 | U3G A43G | 0.936
59 | U2A C29A A42G C49U U54A C60G G68A | ≤ 0.5
60 | A15U C22A G23A C24A | ≤ 0.5
61 | C24U U26A U28G | 0.506
62 | C5U U13G A69U | 0.76
63 | C5G G6A C29U C33G G38A U59G | 0.562

Row | Variant | yeast fitness
64 | C11G C30G C33A C66U | ≤ 0.5
65 | C27G U35A | 0.636
66 | U8A A20C C31A A57C C66A A69U | ≤ 0.5
67 | A14C A15U G17A C27U U32C U35G | ≤ 0.5
68 | U19C C30G U59C A69U | ≤ 0.5
69 | G38A A43U G56A G63A | ≤ 0.5
70 | U28G C33A A45C | ≤ 0.5
71 | A45G C46G U54G A70C | ≤ 0.5
72 | A21U C31A C34A G39C C61A | ≤ 0.5
73 | U47C C49G | 0.909
74 | G9A G23C A37G | ≤ 0.5
75 | C22A C27G A43U C60A | 0.557
76 | C24U A42G G50A | ≤ 0.5
77 | C31A A40U C46A A70C | 0.626
78 | U2C C11G C22G G56A G63A | ≤ 0.5
79 | G9A G12A C22U U53G | ≤ 0.5
80 | G6A U26A C33A G51C C62U | 0.591
81 | U26C A40G C49U | 0.502
82 | U7A G12C C27G C31A C46A C62G | ≤ 0.5
83 | U7G C31G A36C | ≤ 0.5
84 | U2G C30U G58C G63C | 0.618
